Test results: ChEMBL document CHEMBL4616681, “Discovery of 3-Pyridyl Isoindolin-1-one Derivatives as Potent, Selective, and Orally Active Aldosterone Synthase (CYP11B2) Inhibitors” (J Med Chem, 2020)

Key:
[1] = molecular target: T1, Cytochrome P450 11B2, mitochondrial (Homo sapiens, UniProt P19099); assay: Inhibition of human CYP11B2 expressed in human renal leiomyoblastoma cells harboring FDXR/FDX using 1-deoxycorticosterone as substrate by HTRF assay; format: cell-based
T1 sequence (P19099 whole entry): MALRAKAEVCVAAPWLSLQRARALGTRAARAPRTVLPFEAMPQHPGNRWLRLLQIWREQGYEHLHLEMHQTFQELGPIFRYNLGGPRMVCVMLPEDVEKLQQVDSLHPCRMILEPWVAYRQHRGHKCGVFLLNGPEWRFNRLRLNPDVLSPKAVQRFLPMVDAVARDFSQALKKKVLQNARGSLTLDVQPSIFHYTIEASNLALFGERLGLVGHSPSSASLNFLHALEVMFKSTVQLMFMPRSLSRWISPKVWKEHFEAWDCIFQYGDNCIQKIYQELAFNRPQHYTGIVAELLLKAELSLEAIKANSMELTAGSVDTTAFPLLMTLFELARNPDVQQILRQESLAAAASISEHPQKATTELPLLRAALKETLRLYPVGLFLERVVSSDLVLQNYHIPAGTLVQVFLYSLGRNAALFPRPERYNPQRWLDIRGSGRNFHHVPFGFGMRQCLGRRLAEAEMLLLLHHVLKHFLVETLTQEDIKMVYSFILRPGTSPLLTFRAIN
Summary of the method: (§1)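 Cells with endogenous FDXR/FDX and no detectable CYP11B activity, stably transfected (CMV promoter, neomycin selection, G-418 400 µg/mL) with CYP11B1 or CYP11B2 of the named species. Assayed in DMEM/F12 with 2.5% charcoal-treated FCS. Substrate 1 µM 11-deoxycorticosterone (B2) or 11-deoxycortisol (B1), 16 hr. Aldosterone or cortisol in supernatant measured by HTRF. IC50 from 4-parameter MMF fit; selectivity factor is the B1/B2 IC50 ratio.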

[2] = Selectivity ratio of IC50 for human CYP11B1 expressed in human renal leiomyoblastoma cells harboring FDXR/FDX to IC50 for human CYP11B2 expressed in human renal leiomyoblastoma cells harboring FDXR/FDX; format: cell-based; summary of the method: as §1
[3] = molecular target: T2, Cytochrome P450 11B1, mitochondrial (Homo sapiens, UniProt P15538); assay: Inhibition of human CYP11B1 expressed in human renal leiomyoblastoma cells harboring FDXR/FDX using 1-deoxycortisol as substrate by HTRF assay; format: ADME, cell-based; summary of the method: as §1
T2 sequence (P15538 whole entry): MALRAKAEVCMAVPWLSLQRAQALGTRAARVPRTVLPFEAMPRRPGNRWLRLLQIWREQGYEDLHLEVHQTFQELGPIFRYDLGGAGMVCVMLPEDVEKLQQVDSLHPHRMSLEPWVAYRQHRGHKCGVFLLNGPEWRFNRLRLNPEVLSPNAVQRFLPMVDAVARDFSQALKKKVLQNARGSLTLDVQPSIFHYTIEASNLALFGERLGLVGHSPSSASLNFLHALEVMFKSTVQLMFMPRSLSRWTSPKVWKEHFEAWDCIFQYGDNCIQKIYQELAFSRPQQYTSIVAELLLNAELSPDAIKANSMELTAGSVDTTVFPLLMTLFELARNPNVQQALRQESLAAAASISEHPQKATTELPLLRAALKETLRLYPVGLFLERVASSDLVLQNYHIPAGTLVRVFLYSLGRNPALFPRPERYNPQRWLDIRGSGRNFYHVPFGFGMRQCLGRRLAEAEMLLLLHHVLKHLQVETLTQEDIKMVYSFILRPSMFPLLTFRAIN

[4] = Intrinsic clearance in human liver microsomes preincubated for 10 mins followed by NADPH regenerating system addition and measured up to 30 mins by LC/MS-MS analysis; format: ADME, Microsome; conditions: read-out: CLH
Summary of the method: (§2)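 Liver microsomes at 0.5 mg protein/mL in 100 mM potassium phosphate, pH 7.4. Compound preincubated 10 min at 37 °C. Intrinsic clearance scaled using the well-stirred liver model.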

[5] = Intrinsic clearance in mouse liver microsomes preincubated for 10 mins followed by NADPH regenerating system addition and measured up to 30 mins by LC/MS-MS analysis; format: ADME, Microsome; summary of the method: as §2

IC50 [1] [µM]	IC50 [3] [µM]	predicted hepatic clearance [4] [mL/min/kg]	predicted hepatic clearance (CLH) [5] [mL/min/kg]	Structure (SMILES)	Ratio IC50 [2]
0.277	> 3			Cc1cc(Cl)ccc1C(=O)Nc1cccnc1	> 11
0.012	0.345	< 3.5	< 20.2	CCC(=O)N[C@@H]1CCCc2c1cncc2N1C(=O)c2ccc(Cl)cc2[C@@H]1CC	29
0.967	> 3			O=C(Nc1cccnc1)c1ccccc1Cl	> 3
0.104	3.54	< 3.5	30.9	O=C1c2cc(F)c(Cl)cc2CCN1c1cccnc1	34
0.121	3.34	6.6	65.9	CCC1c2cc(Cl)ccc2C(=O)N1c1cccnc1 (configuration not stated)	28
0.092				CCS(=O)(=O)NCc1cncc(N2C(=O)c3ccc(Cl)cc3C2(C)C)c1	31
0.42	> 3			O=C(Nc1cccnc1)c1ccc(Cl)cc1	> 7
0.09	10.2	< 3.5	44.9	CCC(=O)N[C@@H]1CCCc2c1cncc2N1C(=O)c2ccc(Cl)cc2[C@H]1CC	114
0.004	0.081	< 3.5	< 20.2	CC(=O)N[C@@H]1CCCc2c1cncc2N1C(=O)c2ccc(Cl)cc2[C@@H]1C	20
0.014				Cc1ccncc1C(=O)N1CC2(C1)CN(c1cncc(N3C(=O)c4ccc(Cl)cc4C3(C)C)c1)C2	1870
0.123	1.25	12.2	66.5	CC1c2cc(Cl)ccc2C(=O)N1c1cccnc1 (configuration not stated)	10
0.108	4.28	< 3.5	25	CC1(C)c2cc(Cl)ccc2C(=O)N1c1cccnc1	40
0.066	9.41	< 3.5	45.6	CCC(=O)N[C@@H]1CCCc2c1cncc2N1C(=O)c2ccc(Cl)cc2[C@H]1C	143
5.14	39.6			CC(=O)N[C@H]1CCCc2c1cncc2N1Cc2cc(Cl)ccc2C1=O	8
0.282				CCC(=O)NCc1cncc(N2C(=O)c3ccc(Cl)cc3C2(C)C)c1	28
0.1	22.8			CC(=O)N[C@@H]1CCCc2c1cncc2N1C(=O)c2ccc(Cl)cc2[C@H]1C1CC1	228
> 3	> 3			CN(C(=O)c1ccc(Cl)cc1F)c1cccnc1	
0.161	32.5	9.4		O=C1c2ccc(Cl)cc2C(C2CC2)N1c1cccnc1 (configuration not stated)	202
1.07	0.214			O=C1c2ccc(Cl)cc2C(Cc2ccccc2)N1c1cccnc1 (configuration not stated)	0.2
1.12	> 3			O=C1c2ccccc2CN1c1cccnc1	> 3
0.297	> 3			O=C(Nc1cccnc1)c1ccc(Cl)cc1F	> 10
> 3	> 3			Cc1cc(Cl)ccc1C(=O)N(C)c1cccnc1	
0.354	> 30			CC(=O)N[C@@H]1CCCc2c1cncc2N1C(=O)c2ccc(Cl)cc2[C@@H]1C1CC1	> 85
0.12	4.45	3.5		O=C1c2ccc(Cl)cc2C2(CC2)N1c1cccnc1	37
0.454	> 3			N#Cc1ccc(C(=O)Nc2cccnc2)cc1	> 7
> 3	> 3			CN(C(=O)c1ccc(C#N)cc1)c1cccnc1	
> 3	> 3			Cc1ccc(C(=O)Nc2cccnc2)cc1	
